Most compounds without a hit are left out; they make up all but 3.4% or so of the library.
ANO1 activ: mouse TMEM16A channel activation, primary screen; Q8BHY3; HEK293 TMEM16A/YFP-H148Q/I152L, iodide quench fluorescence; stronger effect = lower value; B-score at 10 µM; actives 0.3% (n = 340,000); AID 623877;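 active = fluorescence-ratio B-score plate-corrected deviation score at least 3 library SD below zero, with starting fluorescence score within 5 deviations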;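 also: channel opened by trigger with iodide after compound preincubation; score built on the fluorescence ratio of max minus min over baseline; more negative score means more quench and so TMEM16A activation or potentiation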
Target sequence (Q8BHY3 whole entry, looked up): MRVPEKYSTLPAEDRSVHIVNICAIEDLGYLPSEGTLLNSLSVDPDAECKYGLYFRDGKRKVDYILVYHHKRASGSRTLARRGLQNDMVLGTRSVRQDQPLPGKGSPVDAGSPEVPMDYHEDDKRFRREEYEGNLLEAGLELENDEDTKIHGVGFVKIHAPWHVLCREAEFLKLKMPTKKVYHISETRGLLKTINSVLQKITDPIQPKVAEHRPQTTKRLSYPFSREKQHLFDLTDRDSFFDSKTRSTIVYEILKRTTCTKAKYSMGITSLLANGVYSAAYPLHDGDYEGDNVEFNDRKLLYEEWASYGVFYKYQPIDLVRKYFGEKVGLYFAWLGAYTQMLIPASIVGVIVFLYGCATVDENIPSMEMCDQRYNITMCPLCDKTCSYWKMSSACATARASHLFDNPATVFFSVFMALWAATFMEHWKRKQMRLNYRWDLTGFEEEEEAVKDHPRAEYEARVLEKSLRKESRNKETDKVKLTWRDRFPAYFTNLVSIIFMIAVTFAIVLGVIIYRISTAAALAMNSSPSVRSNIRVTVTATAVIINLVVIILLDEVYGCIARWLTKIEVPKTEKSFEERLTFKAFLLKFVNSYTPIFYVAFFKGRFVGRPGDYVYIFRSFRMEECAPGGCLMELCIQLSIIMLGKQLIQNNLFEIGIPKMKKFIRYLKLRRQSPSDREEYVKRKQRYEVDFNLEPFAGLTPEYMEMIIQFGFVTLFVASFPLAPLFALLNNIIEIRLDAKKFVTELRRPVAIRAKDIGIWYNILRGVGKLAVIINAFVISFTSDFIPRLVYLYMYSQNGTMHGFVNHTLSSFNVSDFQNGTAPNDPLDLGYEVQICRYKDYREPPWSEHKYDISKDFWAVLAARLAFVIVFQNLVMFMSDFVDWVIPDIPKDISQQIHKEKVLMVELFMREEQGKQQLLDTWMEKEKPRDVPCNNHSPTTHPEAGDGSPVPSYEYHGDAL
MIN6 prolif-1: induces beta-cell replication in MIN6 cells. AID 2380. proliferation, % at 10 µM. actives 0.29% (n = 330,000). MIN6 cells proliferation, ATPlite luminescence, 48 h; cells starved in 0.2% serum; 100% = growth in 10% serum;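 active = compounds whose signal lies at least 3.5 SD above the mean of all wells on their plate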
ANO1 block: inhibitors of mouse TMEM16A calcium-activated chloride channel | HEK293 TMEM16A/YFP iodide influx fluorescence, ionomycin | normalized B-score (activity score, 25-100; higher = stronger inhibition) at 10 µM | actives 1.2% (n = 310,000) | AID 588511;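 active = ratio plate-corrected score three or more library SD toward inhibition, starting fluorescence score within five deviations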;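 also: score derived from kinetic fluorescence span divided by baseline fluorescence per well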
MC4R barr agon: activates human MC4R beta-arrestin recruitment. activation, % at 8.9 µM. P32245. U2OS MC4R beta-arrestin complementation, luminescence; percent of melanotan II response, DMSO zero. actives 0.98% (n = 360,000);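 active = activation above a per-plate cutoff, the mean activation of sample wells on that plate plus 3 SD, cut at about 8% in these data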
MC4R antag cAMP: antagonists of human melanocortin 4 receptor (MC4R) | MC4R-expressing cells, MTII-stimulated cAMP, LANCE TR-FRET | inhibition, % at 6.5 µM | AID 540295 | actives 0.48% (n = 360,000);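 active = inhibition above its plate's cutoff, the mean of tested wells on that plate plus 3 SD, cut at about 29% in these data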
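system = U2OS cells with stable human MC4R expression | also added = Melanotan II challenge after compound preincubation | dosing = one concentration, 6.5 µM nominal | incubation = compound 30 min, challenge 1 h, detection 1 h | measured by = TR-FRET with Eu-cAMP and labeled anti-cAMP, 671 nm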
HTR2A ag: activates the mouse 5-HT2A serotonin receptor. AID 624169. activation, % at 7.6 µM. actives 0.66% (n = 360,000). CHO-K1 mHTR2A beta-arrestin complementation, luminescence; percent of 30 µM serotonin response;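 active = activation above a run cutoff, the mean activation of all tested compounds plus 3 SD, cut at about 14% in these data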
MIN6 prolif-2: MIN6 beta-cell replication induction, confirmed | AID 463095 | MIN6 beta-cell proliferation, ATPlite luminescence, 48 h; cells kept in 0.2% serum; scaled between 0.2% and 10% serum | proliferation increase, % at 50 µM | 920 tested, under 10 active | shares compounds with MIN6 prolif-1;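 active = proliferation increase above 40% at any of the four tested concentrations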
A number is an active result.

For CCC[C@@H](CN1CCC[C@H]1CN1C(N)=NC[C@@H]1Cc1ccccc1)N1C[C@@H](Cc2ccccc2)N(CCc2ccc(Cl)c(Cl)c2)C1=N the results were ANO1 activ inactive, MIN6 prolif-1 inactive, MC4R barr agon inactive, MC4R antag cAMP inactive and HTR2A ag inactive.
For CC(C)=NOc1nc(N2CCOCC2)nc(N2CCOCC2)n1 the results were ANO1 activ inactive, MIN6 prolif-1 inactive, ANO1 block inactive, MC4R barr agon inactive, MC4R antag cAMP inactive and HTR2A ag inactive.
`COC(=O)c1c(C)nn(-c2ccc(F)c(Cl)c2)c1-c1cc(C)on1` gave ANO1 activ inactive, MIN6 prolif-1 inactive, ANO1 block inactive, MC4R barr agon inactive, MC4R antag cAMP inactive and HTR2A ag inactive.
For CCCn1c(=N)c(S(=O)(=O)c2ccc(F)cc2)cc2c(=O)n3ccccc3nc21 the results were ANO1 activ inactive, MIN6 prolif-1 17, ANO1 block inactive, MC4R barr agon inactive, MC4R antag cAMP inactive, HTR2A ag inactive and MIN6 prolif-2 inactive.
For COc1ccc(-c2nnc3ccc(SCC(=O)Nc4nccs4)nn23)cc1OC the results were ANO1 activ inactive, MIN6 prolif-1 inactive, ANO1 block inactive, MC4R barr agon inactive, MC4R antag cAMP inactive and HTR2A ag inactive.
For Cc1cccc(-c2n[nH]c(=S)n2Cc2ccccc2)c1 the results were ANO1 activ inactive, MIN6 prolif-1 6.3, ANO1 block inactive, MC4R barr agon inactive, MC4R antag cAMP inactive, HTR2A ag inactive and MIN6 prolif-2 inactive.
For Cc1ccc(S(=O)(=O)N(Cc2ccccc2F)C(=O)N2CCN(C)CC2)cc1 the results were ANO1 activ inactive, MIN6 prolif-1 inactive, ANO1 block inactive, MC4R barr agon inactive, MC4R antag cAMP inactive and HTR2A ag inactive.
Screening CCC(C)(C)n1nnnc1CN(Cc1cc2cc(OC)c(OC)cc2[nH]c1=O)C1CCCC1 returned ANO1 activ inactive, MIN6 prolif-1 7.2, ANO1 block inactive, MC4R barr agon inactive, MC4R antag cAMP inactive, HTR2A ag inactive and MIN6 prolif-2 inactive.
Screening COc1ccc2c(c1)[nH]c1c(=O)n(/N=C/c3ccc(OC)c(CN4CCCC4)c3)cnc12 returned ANO1 activ inactive, MIN6 prolif-1 inactive, ANO1 block inactive, MC4R barr agon inactive, MC4R antag cAMP inactive and HTR2A ag inactive.
`COc1cc2c(cc1OC)C1=C(C#N)CCC(=NC(=O)c3ccco3)N1CC2` gave ANO1 activ inactive, MIN6 prolif-1 9.8, ANO1 block inactive, MC4R barr agon inactive, MC4R antag cAMP inactive, HTR2A ag inactive and MIN6 prolif-2 inactive.
For CCN(CC)C(=S)SCC(=O)c1c(C)[nH]c2ccccc12 the results were ANO1 activ inactive, MIN6 prolif-1 0.0, ANO1 block inactive, MC4R barr agon inactive, MC4R antag cAMP inactive, HTR2A ag inactive and MIN6 prolif-2 inactive.
COc1ccc(/C=C/C(=O)C(C)(C)C)cc1OC was read as ANO1 activ inactive, MIN6 prolif-1 6.6, ANO1 block inactive, MC4R barr agon inactive, MC4R antag cAMP inactive, HTR2A ag inactive and MIN6 prolif-2 inactive.
COc1ccc([N+](=O)[O-])cc1NCc1cccnc1 was read as ANO1 activ inactive, MIN6 prolif-1 11, ANO1 block inactive, MC4R barr agon inactive, MC4R antag cAMP inactive, HTR2A ag inactive and MIN6 prolif-2 inactive.
COc1ccc(OC)c(N2C(N)=NC(N)=NC23CCCC3)c1 was read as ANO1 activ inactive, MIN6 prolif-1 5.7, ANO1 block inactive, MC4R barr agon inactive, MC4R antag cAMP inactive, HTR2A ag inactive and MIN6 prolif-2 inactive.
Screening CCCCn1nnnc1C1(C)CCC(=O)N1CC1CCCCC1 (stereo unspecified) returned HTR2A ag inactive.
For COc1cc2c(cc1OC)C(Nn1cnnc1)=NC1(CCCC1)C2 the results were ANO1 activ inactive, MIN6 prolif-1 5.2, ANO1 block inactive, MC4R barr agon inactive, MC4R antag cAMP inactive, HTR2A ag inactive and MIN6 prolif-2 inactive.
For Cc1ccccc1OC(C)C(=O)Nc1ccc(S(=O)(=O)Nc2nccs2)cc1 (stereo unspecified) the results were ANO1 activ inactive, MIN6 prolif-1 inactive, ANO1 block inactive, MC4R barr agon inactive, MC4R antag cAMP inactive and HTR2A ag inactive.
Screening CCCCn1c(N)c(N(CC)C(=O)c2cccs2)c(=O)[nH]c1=O returned ANO1 activ inactive, MIN6 prolif-1 inactive, MC4R barr agon inactive, MC4R antag cAMP inactive and HTR2A ag inactive.
Screening Clc1ccc(-n2cnc3c(Cl)ncnc32)cc1Cl returned ANO1 activ inactive, MC4R barr agon inactive, MC4R antag cAMP inactive and HTR2A ag inactive.
O=S(=O)(c1ccccc1Cl)N1CCCC(c2nc(-c3cccnc3)no2)C1 (stereo unspecified) was read as ANO1 activ inactive, MIN6 prolif-1 7.4, ANO1 block inactive, MC4R barr agon inactive, MC4R antag cAMP inactive, HTR2A ag inactive and MIN6 prolif-2 inactive.
CC12CCCCN1CCCc1c2[nH]c2ccccc12 (stereo unspecified) was read as ANO1 activ inactive, MIN6 prolif-1 5.5, ANO1 block inactive, MC4R barr agon inactive, MC4R antag cAMP inactive, HTR2A ag inactive and MIN6 prolif-2 inactive.
For CCN(C(=O)COC(=O)CCOc1cc(C)ccc1C)c1c(N)n(Cc2ccccc2)c(=O)[nH]c1=O the results were ANO1 activ inactive, MC4R barr agon inactive, MC4R antag cAMP inactive and HTR2A ag inactive.
COc1ccc(C(=O)NNS(=O)(=O)c2ccccc2)cc1 was read as ANO1 activ inactive, MIN6 prolif-1 0.0, ANO1 block inactive, MC4R barr agon inactive, MC4R antag cAMP inactive, HTR2A ag inactive and MIN6 prolif-2 inactive.
Screening CC(=O)Nc1cc(C(=O)N2CCCC2)ccc1S(=O)(=O)c1ccc(C)cc1 returned ANO1 activ inactive, MIN6 prolif-1 inactive, ANO1 block inactive, MC4R barr agon inactive, MC4R antag cAMP inactive and HTR2A ag inactive.
`CCOC(=O)c1ccccc1NC(=O)c1cccs1` gave ANO1 activ inactive, MIN6 prolif-1 7.4, ANO1 block inactive, MC4R barr agon inactive, MC4R antag cAMP inactive, HTR2A ag inactive and MIN6 prolif-2 inactive.
Screening COCCNc1nc2c(c(=O)n(Cc3cccc(Br)c3)c(=O)n2C)n1C returned ANO1 activ inactive, MIN6 prolif-1 inactive, ANO1 block inactive, MC4R barr agon inactive, MC4R antag cAMP inactive and HTR2A ag inactive.
For CS(=O)(=O)c1ccc(-c2csc(-c3cccnc3)n2)cc1 the results were ANO1 activ inactive, MIN6 prolif-1 9.8, ANO1 block inactive, MC4R barr agon inactive, MC4R antag cAMP inactive, HTR2A ag inactive and MIN6 prolif-2 inactive.
For S=C(NCCN1CCOCC1)N/N=C/c1cccs1 the results were ANO1 activ inactive, MIN6 prolif-1 10, ANO1 block inactive, MC4R barr agon inactive, MC4R antag cAMP inactive, HTR2A ag inactive and MIN6 prolif-2 inactive.

Source: PubChem
